Compound activity as filed in PubChem.
Shown are actives, neighbours in structure and some others; about 1.1% of the full set was active somewhere.
Diaph inh CS: diaphorase inhibition or chemical oxidation counter-screen. diaphorase resazurin-to-resorufin fluorescence, NADH, 16 min; bacterial (C. kluyveri) enzyme, not human. inhibition, % at 20 µM. 190,000 compounds, 0.69% hits. AID 1217;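 active = primary screen inhibition at 20 µM above a set limit, cut at about 50% in these data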;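 also: plate controls were DMSO with full reaction for no effect and wells lacking NADH for full effect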
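Test system: Clostridium kluyveri diaphorase enzyme / Quantity: diaphorase at 0.14 U/mL in enzyme working solution / Incubation: 16-min room-temperature incubation before reading / Benchmarks: NADH-free wells as positive control, DMSO-only neutral wells / Signal: resorufin fluorescence 544/590 nm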
Diaph act CS: counter-screen for diaphorase-based assays: diaphorase activators and chemical reducers. Diaphorase/resazurin coupled assay, resorufin fluorescence, 16 min; stronger effect = higher value; 1 = vehicle wells, 0 = NADH-free wells. 190,000 compounds, 0.005% hits. activation factor at 20 µM;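 active = diaphorase activity raised at least twofold by the compound at 20 µM; inactive = activation factor below 2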
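test system = bacterial diaphorase enzyme (C. kluyveri) | quantity = enzyme 0.07 U/mL final | reagent = NADH substrate 0.114 mM plus resazurin dye 0.1 mM, final | incubation = 16 min enzyme reaction, ambient temperature | buffer or medium = HEPES pH 7.4 buffer with MgCl2 and Tween 20 | signal = fluorescence of resorufin, 544 nm excitation, 590 nm emission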
PMI act: activators of human phosphomannose isomerase; activation factor at 20 µM; P34949; 190,000 compounds, 0.005% hits; purified human PMI, coupled resazurin fluorescence, 20 min; stronger effect = higher value; 1 = vehicle control, 0 substrate-free wells; AID 1214;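 active = activation factor of 2 or more at 20 µM, relative to plate controls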
Target sequence (P34949 whole entry, looked up): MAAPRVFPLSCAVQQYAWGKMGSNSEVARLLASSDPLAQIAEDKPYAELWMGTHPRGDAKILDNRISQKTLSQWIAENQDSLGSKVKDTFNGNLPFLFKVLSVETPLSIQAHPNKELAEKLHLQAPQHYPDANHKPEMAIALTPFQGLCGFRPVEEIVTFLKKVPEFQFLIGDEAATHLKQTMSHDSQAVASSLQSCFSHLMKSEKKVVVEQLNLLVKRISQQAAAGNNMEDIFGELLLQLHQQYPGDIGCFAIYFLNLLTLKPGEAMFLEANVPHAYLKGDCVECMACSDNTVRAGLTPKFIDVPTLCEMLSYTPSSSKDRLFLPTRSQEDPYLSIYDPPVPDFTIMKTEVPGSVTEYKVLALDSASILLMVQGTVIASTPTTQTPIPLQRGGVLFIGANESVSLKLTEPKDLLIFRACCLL
G6PDH counter: counter-screen for G6PDH assay hits: L. mesenteroides G6PDH inhibition. Purified L. mesenteroides G6PDH, diaphorase/resazurin coupled fluorescence, 45 min. 200,000 compounds, 0.12% hits. inhibition, % at 5 µM. AID 1020; in the data active = inhibition above about 50%
PMI act hi M6P: increases human PMI activity with near-saturating mannose 6-phosphate; activation factor at 20 µM; P34949; 190,000 compounds, 0.34% hits; coupled PMI enzyme assay, resazurin fluorescence, 20 min; stronger effect = higher value; 1 = untreated enzyme, 0 = substrate-free blank;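 active = activation factor of 2 or more at 20 µM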
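Test system: human PMI in coupled enzyme assay; Input: PMI at 15 ng/mL final; Medium: HEPES buffer, pH 7.4; Schedule: 20 min incubation at room temperature; Technique: resorufin fluorescence at Ex 544/Em 590 nm; Compound: 20 µM single dose; Probe or stimulus: Near-saturating mannose-6-phosphate, 1.0 mM.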
Numbers without * were called inactive.

SMILES	Diaph inh CS	Diaph act CS	PMI act	G6PDH counter	PMI act hi M6P
CC(C)C(=O)NC(c1ccccc1)c1cc([N+](=O)[O-])c2cccnc2c1O (stereo not given)	39	0.6	0.8	55*	0.4
CCN(Cc1cnn(C)c1)Cc1nc(C(c2ccccc2)c2ccccc2)no1	19	0.8	0.9	9	0.9
Fc1ccc(N/N=C(/c2ccccc2)c2ccccn2)cc1	20	0.8	1.4	-12	2*
O=C(O)c1ccccc1Nc1ccccc1C(=O)O	12	0.9	1	6	1
O=C(N/N=C/c1ccc(-c2ccccc2[N+](=O)[O-])o1)[C@H]1C[C@@H]1c1ccccc1	52*	0.5	0.6	13	0.4
COc1ccc(NC(=O)NCCc2cccc(Cl)c2)cc1OC	20	0.8	0.8	10	0.8
O=C1N(Cc2cccc(Cl)c2)C[C@@H]2C[C@@H](c3c[nH]c4ccccc34)N3CCC[C@@]123	20	0.8	0.8	18	0.6
NC(=O)N1CCC2(CC1)NC(=O)N(c1ccccc1)N2	8	0.9	1.6	18	2.5*
CC(C)(C)N=C1C([N+](=O)[O-])=CC=C2C1=NC1(CCCCC1)N2O	76*	0.2	0.2	39	0.3
Nc1c(C(=O)C2CC2)sc2nc(-c3ccccc3)cc(C(F)(F)F)c12	8	0.9	1.5	13	2*
COC(=O)C1=C(C)N(C)C(=O)NC1c1cc2c(cc1[N+](=O)[O-])OCO2 (stereo not given)	59*	0.4	0.6	10	0.6
c1ccc2c(c1)CCCN2Cc1nnnn1CC1CCCO1 (stereo not given)	13	0.9	1.5	8	2.1*
Cc1cc(C=O)c(C)n1-c1ccc(N2CCOCC2)cc1	7	0.9	1	14	0.9
O=C(NNC(=S)NC(=O)c1ccccc1[N+](=O)[O-])c1ccccc1O	59*	0.4	1.1	5	1.3
Cc1ccc(-n2cccc2/C=C2\C(=N)N3N=C(c4ccco4)SC3=NC2=O)cc1	56*	0.4	1.1	-2	1.2
COc1ccc(C(=O)/C=C2\NCC3c4ccccc4CCN3C2=O)cc1 (stereo not given)	-1	1	1.5	8	2.4*
O=C(Oc1ccc(Cl)c2cccnc12)c1cccc([N+](=O)[O-])c1	25	0.8	0.8	13	0.8
COc1cc2c(cc1OC)CN(Cc1cc(=O)oc3cc(C)c(Cl)cc13)CC2	12	0.9	1.7	-3	2.3*
c1ccc(N2CCN(Cc3ccnc4ccccc34)CC2)cc1	11	0.9	1.5	1	2*
Cc1ccc(Cl)cc1NC(=S)NCCCSC1CCCCC1	16	0.8	1	11	1
COC(=O)N/N=C\c1c(C)[nH]n(-c2ccccc2)c1=O	25	0.8	0.8	16	0.7
CCOC(=O)C1=C(O)/C(=C/c2ccc(OCC(=O)O)c(OCC)c2)SC1=Nc1ccc(OC)cc1	47	0.5	1	11	1
Cc1ccccc1NC(=O)N1CCN(S(=O)(=O)c2ccccc2)CC1	-7	1.1	1	5	1
C=CCSC1=N/C(=C\c2cc(OCC)c(OC(C)=O)c([N+](=O)[O-])c2)C(=O)S1	57*	0.4	0.7	0	0.6
C=CCSC1=N/C(=C\c2ccc3c(c2)OCO3)C(=O)S1	6	0.9	1	10	0.9
SMILES	Diaph inh CS	Diaph act CS	PMI act	G6PDH counter	PMI act hi M6P
COc1ccc(CNC(=O)c2c(C)oc3c2C(=O)c2ccccc2C3=O)cc1	11	0.9	1.6	62*	1.3
CCOC(=O)C1CCCN(C(=O)c2ccco2)C1 (stereo not given)	14	0.9	0.9	7	0.9
N#Cc1cc2c([nH]c1=S)CCCCCC2	14	0.9	1.3	4	2.1*
CCOC(=O)CSc1nc2c(sc(=S)n2-c2ccc(OCC)cc2)c(=O)[nH]1	48	0.5	1.2	5	1.2
O=C(CCN1C(=O)C2C3C=CC(C4CC34)C2C1=O)Oc1ccc(Br)cc1 (stereo not given)	11	0.9	1	2	0.9
N=C1/C(=C\c2ccc(SCc3ccco3)o2)C(=O)N=C2SC=NN12	54*	0.5	0.9	10	0.9
CCCCN1CN(S(=O)(=O)c2cccs2)c2nc3ccccc3nc21	5	1	1.6	-13	2.2*
